# Assays:
# Type in all cases: functional
# [1] = tested on: Mycolicibacterium smegmatis; test: Antitubercular activity against Mycobacterium smegmatis ATCC 19420 after 7 days by resazurin assay; settings: ATCC 19420, 168 h
# Procedure, shortened: (§1)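 Middlebrook 7H9 broth with 10% OADC, culture adjusted to McFarland 2. 50 µL culture added to 150 µL fresh medium. Stocks at 2 mg/mL in DMF, tested first at 1, 10 and 100 µg/mL, then at 0.3125-5 µg/mL. DMF controls. After 7 days at 37 °C, 0.01% resazurin added. Blue-to-pink change read for MIC.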
# [2] = tested on: Mycolicibacterium fortuitum; test: Antitubercular activity against Mycobacterium fortuitum ATCC 19542 after 7 days by resazurin assay; settings: ATCC 19542, 168 h; procedure, shortened: as §1
# [3] = tested on: Mycobacterium tuberculosis; test: Antitubercular activity against Mycobacterium tuberculosis H37Rv assessed as growth inhibition after 7 days by resazurin assay
# Procedure, shortened: (§2)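 M. tuberculosis H37Rv ATCC 27294 grown in Middlebrook 7H9 broth with 10% OADC and adjusted to McFarland 2. Culture was diluted 1:4 into fresh medium. Compounds came from 2 mg/mL DMF stocks, screened first at 1, 10 and 100, then at 0.3125–5. DMF-only controls were included. After 7 days at 37 °C, 0.01% resazurin was added; a blue-to-pink change marked growth, and the MIC was read.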
# Escherichia coli [4] = test: Antibacterial activity against Escherichia coli ATCC 25922 after 16 to 18 hrs by […]
# Staphylococcus aureus [5] = test: Antibacterial activity against Staphylococcus aureus ATCC 25923 after 16 to 18 hrs by serial plate dilution method
# Pseudomonas aeruginosa [6] = test: Antibacterial activity against Pseudomonas aeruginosa ATCC 27853 after 16 to 18 hrs by […]
# Klebsiella pneumoniae [7] = test: Antibacterial activity against Klebsiella pneumoniae after 16 to 18 hrs by […]
# Bacillus subtilis [8] = test: Antibacterial activity against Bacillus subtilis after 16 to 18 hrs by […]
# Escherichia coli [9] = test: Antibacterial activity against Escherichia coli ATCC 25922 at MIC after 3 to 4 days
# Procedure, shortened: (§3)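 Agar well diffusion on seeded agar plates, 20 mL agar per dish, dried 1 h at 37 °C. Wells punched and loaded with test compound in DMSO at its MIC. DMSO-only control. Plates run in triplicate and kept 3-4 days at 37 °C. Inhibition zone diameter measured.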
# Staphylococcus aureus [10] = test: Antibacterial activity against Staphylococcus aureus ATCC 25923 at […] after 3 to 4 days; procedure, shortened: as §3
# Pseudomonas aeruginosa [11] = test: Antibacterial activity against Pseudomonas aeruginosa ATCC 27853 at MIC after 3 to 4 days; procedure, shortened: as §3
# Klebsiella pneumoniae [12] = test: Antibacterial activity against Klebsiella pneumoniae at MIC after 3 to 4 days; procedure, shortened: as §3
# Bacillus subtilis [13] = test: Antibacterial activity against Bacillus subtilis at MIC after 3 to 4 days; procedure, shortened: as §3
# Aspergillus flavus [14] = test: Antifungal activity against Aspergillus flavus NCIM N0.524 after 3 to 4 days by serial plate dilution method
# Aspergillus fumigatus [15] = test: Antifungal activity against Aspergillus fumigatus NCIM N0.902 after 3 to 4 days by serial plate dilution method
# Talaromyces marneffei [16] = test: Antifungal activity against Penicillium marneffei after 3 to 4 days by serial plate dilution method
# [17] = tested on: Trichophyton mentagrophytes; test: Antifungal activity against Trichophyton mentagrophytes after 3 to 4 days by serial plate dilution method
# Candida albicans [18] = test: Antifungal activity against Candida albicans after 3 to 4 days by serial plate dilution method
# Aspergillus flavus [19] = test: Antifungal activity against Aspergillus flavus NCIM N0.524 at MIC after 3 to 4 days
# Procedure, shortened: (§4)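 Fungal suspension made by transferring a loopful of culture to 3 mL saline and seeding agar plates, 20 mL agar per dish, dried 1 h at 37 °C. Punched wells loaded with test compound in DMSO at its MIC. DMSO-only control. Triplicate plates held 3-4 days at 37 °C. Inhibition zone diameter measured.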
# Aspergillus fumigatus [20] = test: Antifungal activity against Aspergillus fumigatus NCIM N0.902 at MIC after 3 to 4 days; procedure, shortened: as §4
# Talaromyces marneffei [21] = test: Antifungal activity against Penicillium marneffei at MIC after 3 to 4 days; procedure, shortened: as §4
# [22] = tested on: Trichophyton mentagrophytes; test: Antifungal activity against Trichophyton mentagrophytes at MIC after 3 to 4 days; procedure, shortened: as §4
# Candida albicans [23] = test: Antifungal activity against Candida albicans at MIC after 3 to 4 days; procedure, shortened: as §4
# [24] = tested on: Mycobacterium tuberculosis; test: Antitubercular activity against Mycobacterium tuberculosis H37Rv after 7 days by resazurin assay; settings: 168 h; procedure, shortened: as §2
SMILES,MIC [1] [µg/mL],MIC [2] [µg/mL],growth inhibition (GI) [3] [%],MIC (Escherichia coli [4]) [µg/mL],MIC (Staphylococcus aureus [5]) [µg/mL],MIC (Pseudomonas aeruginosa [6]) [µg/mL],MIC (Klebsiella pneumoniae [7]) [µg/mL],MIC (Bacillus subtilis [8]) [µg/mL],diameter of the inhibition zone (DIZ) (Escherichia coli [9]) [mm],diameter of the inhibition zone (DIZ) (Staphylococcus aureus [10]) [mm],diameter of the inhibition zone (DIZ) (Pseudomonas aeruginosa [11]) [mm],diameter of the inhibition zone (DIZ) (Klebsiella pneumoniae [12]) [mm],diameter of the inhibition zone (DIZ) (Bacillus subtilis [13]) [mm],MIC (Aspergillus flavus [14]) [µg/mL],MIC (Aspergillus fumigatus [15]) [µg/mL],MIC (Talaromyces marneffei [16]) [µg/mL],MIC [17] [µg/mL],MIC (Candida albicans [18]) [µg/mL],diameter of the inhibition zone (DIZ) (Aspergillus flavus [19]) [mm],diameter of the inhibition zone (DIZ) (Aspergillus fumigatus [20]) [mm],other results
Nc1nc(COC(=O)c2cccc([N+](=O)[O-])c2Cl)cs1,1,10,90,12.5,12.5,25,6.25,12.5,11,11,<10,16,11,25,25,12.5,25,25,<10,<10,diameter of the inhibition zone (DIZ) (Talaromyces marneffei [21]): 11 mm; diameter of the inhibition zone (DIZ) [22]: <10 mm; diameter of the inhibition zone (DIZ) (Candida albicans [23]): <10 mm; MIC [24]: 0.625 µg/mL
N#Cc1ccc(C(=O)OCc2csc(N)n2)cn1,> 100,> 100,0,6.25,6.25,6.25,6.25,6.25,16,16,16,16,16,25,6.25,25,6.25,25,<10,16,diameter of the inhibition zone (DIZ) (Talaromyces marneffei [21]): <10 mm; diameter of the inhibition zone (DIZ) [22]: 16 mm; diameter of the inhibition zone (DIZ) (Candida albicans [23]): <10 mm; MIC [24]: > 100 µg/mL
Nc1nc(COC(=O)c2c(F)cccc2Cl)cs1,10,10,95,25,6.25,12.5,12.5,6.25,<10,16,11,11,16,25,25,25,25,12.5,<10,<10,diameter of the inhibition zone (DIZ) (Talaromyces marneffei [21]): <10 mm; diameter of the inhibition zone (DIZ) [22]: <10 mm; diameter of the inhibition zone (DIZ) (Candida albicans [23]): 11 mm; MIC [24]: 0.625 µg/mL
Nc1nc(COC(=O)c2c(F)cc(F)cc2F)cs1,10,> 100,<90,6.25,25,6.25,25,25,16,<10,16,<10,<10,6.25,6.25,6.25,6.25,6.25,16,16,diameter of the inhibition zone (DIZ) (Talaromyces marneffei [21]): 16 mm; diameter of the inhibition zone (DIZ) [22]: 16 mm; diameter of the inhibition zone (DIZ) (Candida albicans [23]): 16 mm; MIC [24]: 5 µg/mL
Nc1nc(COC(=O)c2ccco2)cs1,> 100,> 100,0,6.25,6.25,6.25,6.25,6.25,16,16,16,16,16,6.25,25,6.25,25,6.25,16,<10,diameter of the inhibition zone (DIZ) (Talaromyces marneffei [21]): 16 mm; diameter of the inhibition zone (DIZ) [22]: <10 mm; diameter of the inhibition zone (DIZ) (Candida albicans [23]): 16 mm; MIC [24]: > 100 µg/mL
Nc1nc(COC(=O)c2ccc3ccccc3c2)cs1,10,10,<90,6.25,6.25,6.25,6.25,6.25,16,16,16,16,16,12.5,12.5,12.5,12.5,6.25,11,11,diameter of the inhibition zone (DIZ) (Talaromyces marneffei [21]): 11 mm; diameter of the inhibition zone (DIZ) [22]: 11 mm; diameter of the inhibition zone (DIZ) (Candida albicans [23]): 16 mm; MIC [24]: 2.5 µg/mL
Nc1nc(COC(=O)c2ccc([N+](=O)[O-])cc2)cs1,10,10,90,12.5,25,12.5,6.25,12.5,11,<10,10,16,10,6.25,6.25,6.25,6.25,6.25,16,16,diameter of the inhibition zone (DIZ) (Talaromyces marneffei [21]): 16 mm; diameter of the inhibition zone (DIZ) [22]: 16 mm; diameter of the inhibition zone (DIZ) (Candida albicans [23]): 16 mm; MIC [24]: 1 µg/mL
Nc1nc(COC(=O)c2c(Cl)cc(Cl)cc2Cl)cs1,> 100,> 100,<90,25,6.25,25,12.5,6.25,<10,16,<10,11,16,6.25,6.25,6.25,6.25,6.25,16,16,diameter of the inhibition zone (DIZ) (Talaromyces marneffei [21]): 16 mm; diameter of the inhibition zone (DIZ) [22]: 16 mm; diameter of the inhibition zone (DIZ) (Candida albicans [23]): 16 mm; MIC [24]: 10 µg/mL
Nc1nc(COC(=O)c2ccccc2)cs1,> 100,> 100,0,25,6.25,25,6.25,6.25,<10,16,<10,16,16,25,25,25,25,25,<10,<10,diameter of the inhibition zone (DIZ) (Talaromyces marneffei [21]): <10 mm; diameter of the inhibition zone (DIZ) [22]: <10 mm; diameter of the inhibition zone (DIZ) (Candida albicans [23]): <10 mm; MIC [24]: > 100 µg/mL

# — ChEMBL document CHEMBL1944562, “Design, synthesis of some new (2-aminothiazol-4-yl)methylester derivatives as possible antimicrobial and antitubercular agents” (2012)
